Measurements taken from ChEMBL document CHEMBL1150378, “Synthesis and in vitro antiprotozoal activities of water-soluble, inexpensive 3,7-bis(dialkylamino)phenoxazin-5-ium derivatives” (J Med Chem, 2008).
pIC50: −log10 of the molar value.

Legend:
[1] = Selectivity index, Ratio of IC50 for rat L6 cells to IC50 for Plasmodium falciparum K1; assay type: functional
Procedure, shortened: (§1)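 Selectivity index is the L6 myoblast cytotoxicity IC50 divided by the IC50 against the respective parasite. Both IC50 values come from two replicate experiments, with compounds diluted from 10 mg/mL DMSO stocks and final DMSO at most 1%.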

[2] = test system: Plasmodium falciparum; test: Antiplasmodial activity against chloroquine and pyrimethamine-resistant Plasmodium falciparum K1; assay type: functional, organism-based
Procedure, shortened: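 Compounds were prepared as 10 mg/mL DMSO stocks, diluted in serum-free medium, then brought to test concentrations in complete medium without hypoxanthine. DMSO was at most 1% in the top-concentration wells. IC50 values come from two replicate experiments, with chloroquine as the reference standard. Rat L6 myoblast IC50 served for the selectivity index.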

[3] = test system: Leishmania donovani; test: Antileishmanial activity against Leishmania donovani MHOM-ET-67/L82 axenic amastigotes; assay type: functional, organism-based
Procedure, shortened: (§2)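 Test compounds were made up as 10 mg/mL stocks in 100% DMSO, warmed or sonicated to dissolve, then diluted in serum-free medium and brought to working concentration in complete medium without hypoxanthine. DMSO was at most 1% in the top-concentration wells. IC50 was determined by previously described methods, with values from two replicate experiments. Reference drugs were chloroquine, melarsoprol, benznidazole, miltefosine and podophyllotoxin (L6).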

[4] = test system: Trypanosoma cruzi; test: Antitrypanosomal activity against Trypanosoma cruzi Tulahuen C2C4; assay type: functional, organism-based; procedure, shortened: as §2
[5] = Selectivity index, Ratio of IC50 for rat L6 cells to IC50 for Trypanosoma brucei rhodesiense STIB900; assay type: functional; procedure, shortened: as §1
[6] = Selectivity index, Ratio of IC50 for rat L6 cells to IC50 for Trypanosoma cruzi Tulahuen C2C4; assay type: functional; procedure, shortened: as §1
[7] = test system: Trypanosoma brucei rhodesiense; test: Antitrypanosomal activity against Trypanosoma brucei rhodesiense STIB900; assay type: functional, organism-based; procedure, shortened: as §2
[8] = Selectivity index, Ratio of IC50 for rat L6 cells to IC50 for Leishmania donovani MHOM-ET-67/L82 axenic amastigotes; assay type: functional; procedure, shortened: as §1
[9] = test system: L6; test: Cytotoxicity against rat L6 cells; assay type: cell-based; procedure, shortened: as §2

Structure (SMILES) | Ratio IC50 [1] | pIC50 [2] | pIC50 [3] | pIC50 [4] | Ratio IC50 [5] | Ratio IC50 [6] | pIC50 [7] | Ratio IC50 [8] | pIC50 [9]
CCN(CC)c1ccc2nc3ccc(N(CC)CC)cc3[o+]c2c1.[Cl-] | 2410 | 8.52 | 6.67 | 7.44 | 29.4 | 185.4 | 6.64 | 31.3 | 5.17
CCN(CC)c1ccc2nc3ccc(N4CCOCC4)cc3[o+]c2c1.[Cl-] | 1363.6 | 7.54 | 4.79 | 5.53 | 9.9 | 13.6 | 5.39 | 2.5 | 4.40
CCCN(CCC)c1ccc2nc3ccc(N4CCOCC4)cc3[o+]c2c1.[Cl-] | 3883 | 8.30 | 6.12 | 6.39 | 22.2 | 47.6 | 6.06 | 25.6 | 4.71
CN(C)c1ccc2nc3ccc(N4CCSCC4)cc3[o+]c2c1.[Cl-] | 4022.5 | 8.22 | 4.84 | 6.22 | 4.1 | 36.6 | 5.26 | 1.5 | 4.65
CCN(CC)c1ccc2nc3ccc(N4CCSCC4)cc3[o+]c2c1.[Cl-] | 2822 | 8.10 | 6.00 | 6.81 | 13.5 | 141.1 | 5.79 | 21.6 | 4.66
CCCN(CCC)c1ccc2nc3ccc(N4CCSCC4)cc3[o+]c2c1.[Cl-] | 976.7 | 8.15 | 5.93 | 6.79 | 4.6 | 43.1 | 5.82 | 6 | 5.15
[Cl-].c1cc2nc3ccc(N4CCCCC4)cc3[o+]c2cc1N1CCCCC1 | 1050 | 8.30 | 5.94 | 7.09 | 35.6 | 67.7 | 6.81 | 4.8 | 5.26
CN(C)c1ccc2nc3ccc(N4CCCCC4)cc3[o+]c2c1.[Cl-] | 7740 | 8.52 | 5.78 | 6.76 | 26.7 | 129 | 6.07 | 13.6 | 4.65
CCN(CC)c1ccc2nc3ccc(N4CCCCC4)cc3[o+]c2c1.[Cl-] | 2390 | 8.52 | 5.84 | 7.32 | 26.3 | 132.8 | 6.61 | 4.5 | 5.19
CCCN(CCC)c1ccc2nc3ccc(N4CCCCC4)cc3[o+]c2c1.[Cl-] | 105.3 | 8.10 | 7.01 | 7.64 | 3.3 | 35.1 | 6.62 | 8.1 | 6.10
CCCCN(CCCC)c1ccc2nc3ccc(N4CCCCC4)cc3[o+]c2c1.[Cl-] | 12.3 | 8.15 | 8.70 | 7.24 | 0.3 | 1.5 | 6.57 | 37 | 7.05
CCCCCCN(CCCCCC)c1ccc2nc3ccc(N4CCCCC4)cc3[o+]c2c1.[Cl-] | 48 | 8.40 | 7.85 | 7.68 | 13.7 | 9.6 | 7.85 | 13.7 | 6.70
[Cl-].c1cc2nc3ccc(N4CCCC4)cc3[o+]c2cc1N1CCCC1 | 1400 | 8.52 | 7.43 | 6.92 | 24.6 | 32.6 | 6.80 | 107.7 | 5.41
CCCN(CCC)c1ccc2nc3ccc(N(CCC)CCC)cc3[o+]c2c1.[Cl-] | 165 | 8.70 | 8.70 | 7.77 | 17.4 | 23.6 | 7.64 | 165 | 6.40
[Cl-].c1cc2nc3ccc(N4CCOCC4)cc3[o+]c2cc1N1CCOCC1 | 66.5 | 6.37 | 5.29 | 5.15 | 3.3 | 4 | 5.06 | 5.5 | 4.54
CCN(CC)c1ccc2nc3ccc(N4CCCC4)cc3[o+]c2c1.[Cl-] | 1390 | 8.22 | 6.18 | 7.25 | 46.3 | 139 | 6.77 | 11.9 | 5.11
CCCN(CCC)c1ccc2nc3ccc(N4CCCC4)cc3[o+]c2c1.[Cl-] | 355 | 8.52 | 7.80 | 7.44 | 59.2 | 25.4 | 7.80 | 59.2 | 6.04
CN(C)c1ccc2nc3ccc(N4CCCC4)cc3[o+]c2c1.[Cl-] | 2166.5 | 8.22 | 5.77 | 6.59 | 144.4 | 51 | 7.04 | 7.7 | 4.88
CN(C)c1ccc2nc3ccc(N4CCOCC4)cc3[o+]c2c1.[Cl-] | 2153.9 | 7.64 | 5.98 | 5.30 | 19.2 | 9.8 | 5.59 | 47.2 | 4.30
CCCCCN(CCCCC)c1ccc2nc3ccc(N4CCCCC4)cc3[o+]c2c1.[Cl-] | 63 | 8.70 | 8.70 | 7.82 | 6.3 | 9 | 7.66 | 63 | 6.85
O=C(Cn1ccnc1[N+](=O)[O-])NCc1ccccc1 [BENZNIDAZOLE] | – | – | – | 6.06 | – | – | – | – | –
CCCCCCCCCCCCCCCCOP(=O)([O-])OCC[N+](C)(C)C [MILTEFOSINE] | – | – | 6.55 | – | – | – | – | – | –
COc1cc([C@@H]2c3cc4c(cc3[C@H](O)[C@H]3COC(=O)[C@H]23)OCO4)cc(OC)c1OC [PODOFILOX] | – | – | – | – | – | – | – | – | 7.70
